TAAR1 antagonist: antagonists of human TAAR1; 360,000 tested, 1.5% active; inhibition, % at 3 µM; Q96RJ0; CHO RD-HGA16 TAAR1, Fluo-8 calcium fluorescence, antagonist;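 active = inhibition above a per-plate cutoff, the mean inhibition of test compounds on that plate plus 3 SD, cut at about 49% in these data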;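 note: 0% = DMSO plus EC80 beta-PEA response and 100% = DMSO alone without agonist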
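Assay system: RD-HGA16 CHO cells with stable hTAAR1 and Gα16 / Reagent: EC80 β-phenethylamine stimulus / Doses: 3 µM, single point / Timing: dye loading 75 min at 37 °C, then 30 min room temperature / Measured by: Fluo-8 intracellular calcium dye fluorescence, real-time kinetic reads / Controls: vehicle wells and EC80 agonist wells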
TAAR1 ag: agonists of human TAAR1; Q96RJ0; CHO RD-HGA16 TAAR1, Fluo-8 calcium fluorescence; vehicle wells 0%, saturating PEA agonist 100%; activation, % at 3 µM; 360,000 tested, 0.99% active; AID 624467;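 active = activation above the mean activation of all test compounds in the run plus 3 SD, cut at about 38% in these data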
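Test system: RD-HGA16 (CHO) cells co-expressing Gα16 and hTAAR1 | Doses: Single dose, 3 µM | Schedule: 17-24 h seeding, 75 min 37 °C dye, 30 min RT | Evaluation: % activation from peak over basal fluorescence ratio, DMSO-to-PEA scaled | Technique: Kinetic Fluo-8 calcium fluorescence | Benchmarks: Low control DMSO, high control PEA (EC100)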
OX1R antag-1: blocks the human orexin 1 receptor | OX1R-expressing cells, FRET antagonist read-out | inhibition, % at 6.6 µM | 330,000 tested, 1.8% active | AID 485270; in the data active = inhibition mostly above about 38%, no sharp cut-off; inactive = mostly below about 40%;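 note: 0% = agonist challenge alone and 100% = reference antagonist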
Target sequence (O43613 whole entry, looked up): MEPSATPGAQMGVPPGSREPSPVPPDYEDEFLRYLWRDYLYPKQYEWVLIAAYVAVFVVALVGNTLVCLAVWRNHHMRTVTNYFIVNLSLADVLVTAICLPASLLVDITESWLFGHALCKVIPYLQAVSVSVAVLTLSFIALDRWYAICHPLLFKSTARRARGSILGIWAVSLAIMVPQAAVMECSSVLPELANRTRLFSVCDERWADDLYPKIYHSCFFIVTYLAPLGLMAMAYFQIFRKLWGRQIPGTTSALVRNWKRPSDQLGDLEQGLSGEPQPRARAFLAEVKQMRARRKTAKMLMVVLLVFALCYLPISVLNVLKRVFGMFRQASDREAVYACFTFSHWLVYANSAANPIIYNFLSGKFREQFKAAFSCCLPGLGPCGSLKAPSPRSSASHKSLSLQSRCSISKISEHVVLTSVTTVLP
OX1R antag-2: antagonists of human orexin 1 receptor | 330,000 tested, 0.43% active | AID 434989 | inhibition, % at 5 µM | CHO/OX1R cells, Fluo-8 calcium fluorescence, orexin A;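 active = inhibition above its plate's threshold, mean inhibition of all tested compounds on the plate plus 3 SD, cut at about 37% in these data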;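 note: 0% = orexin A challenge wells and 100% = SB-334867-A antagonist wells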
GPR7 antagonist: human neuropeptides B/W receptor 1 antagonism. P48145. inhibition, % at 4.4 µM. GPR7-expressing cells, fluorescence antagonist assay. 290,000 tested, 1.1% active. AID 1861; in the data active = inhibition above about 16%, passing the limit was not always enough;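 note: cells stimulated with the agonist NPW; 0% = agonist with vehicle and 100% = vehicle without agonist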
CHO parental Ca: signal in parental CHO cells, OX1R antagonist counter-screen | inhibition, % at 5.6 µM | AID 463079 | 330,000 tested, 0.63% active | parental CHO-K1, ATP-induced calcium, Fluo-8 fluorescence;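 active = inhibition above that plate's mean sample inhibition plus 3 SD, cut at about 26% in these data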;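 note: 0% = ATP-challenged DMSO wells and 100% = DMSO wells without ATP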
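Measured by: calcium-sensitive Fluo-8 fluorescence / Test system: CHO parental line / Controls: ATP-challenged DMSO wells low, unchallenged DMSO wells high / Measure: % inhibition / Compound: single nominal dose of 5.6 µM per compound / Replicates: single well per compound, no replicates / Reagent: ATP as calcium-mobilizing challenge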
* = called active by the depositor. Sampled rows, rich in hits. Any-hit rate of the full collection: about 4.6%.

CCCCNC(=S)N(C)/N=C/c1ccc(OCC(=O)Nc2ccc(OC)cc2)c(OC)c1 was read as TAAR1 antagonist 58.2*, TAAR1 ag 15.7, OX1R antag-1 24.7, OX1R antag-2 2.7, GPR7 antagonist -13.2 and CHO parental Ca 9.2.
`C[C@@H]1CN([C@@H](C)CO)C(=O)CCCn2cc(nn2)CO[C@H]1CN(C)C(=O)c1ccc(N2CCN(C)CC2)cc1` gave TAAR1 antagonist 15.4 and TAAR1 ag 0.4.
`C/C(C/C(C)=C1/SC(=S)NC1=O)=C1\SC(=S)NC1=O` gave TAAR1 antagonist 6.1, TAAR1 ag 1.2 and GPR7 antagonist -1.7.
Screening Cc1ccc(CNC(=O)c2oc3ccc(S(=O)(=O)N4CCC5(CC4)OCCO5)cc3c2C)cc1 returned TAAR1 antagonist 57.4*, TAAR1 ag 13.2, OX1R antag-1 35.7, OX1R antag-2 -18.1, GPR7 antagonist -0.2 and CHO parental Ca 1.3.
For COc1cc(OC)c2c(=O)cc(-c3ccccc3)oc2c1 the results were TAAR1 antagonist 8.5, TAAR1 ag 0.6, OX1R antag-1 44.4*, OX1R antag-2 -30.0, GPR7 antagonist -25.4 and CHO parental Ca -16.1.
Screening CCn1c2ccccc2c2cc(CNCc3ccc(OC)cc3OC)ccc21 returned TAAR1 antagonist 2.6, TAAR1 ag 46.1*, OX1R antag-1 21.6, OX1R antag-2 16.0, GPR7 antagonist 28.9* and CHO parental Ca -12.6.
For CN1C(=O)c2ccc(C(=O)Nc3ccccc3O)cc2C1=O the results were TAAR1 antagonist 11.7, TAAR1 ag 0.5, OX1R antag-1 40.5*, OX1R antag-2 -6.6, GPR7 antagonist -8.1 and CHO parental Ca -0.9.
For COC(=O)c1c(-c2ccc(S(C)(=O)=O)cc2)sc2ccc(OC)cc12 the results were TAAR1 antagonist 49.2*, TAAR1 ag 8.7, OX1R antag-1 2.6, OX1R antag-2 6.3 and CHO parental Ca -12.3.
`Cc1ccc(NC(=O)CSc2nnc(-c3ccco3)n2N)cc1F` gave TAAR1 antagonist -32.8, TAAR1 ag 40.8*, OX1R antag-1 11.9, OX1R antag-2 -30.4, GPR7 antagonist -4.4 and CHO parental Ca -22.2.
For CCCCNC(=O)c1nc(C2CCN(S(=O)(=O)c3ccc(OC(F)(F)F)cc3)CC2)oc1-c1ccccc1 the results were TAAR1 antagonist -18.3 and TAAR1 ag 1.9.
Screening CCNC(=O)NC(=O)C(C)N1C(=O)NC(c2ccccc2)(c2ccccc2)C1=O (stereo not given) returned TAAR1 antagonist 4.2, TAAR1 ag 3.0, OX1R antag-1 2.6, OX1R antag-2 -20.8, GPR7 antagonist -16.7 and CHO parental Ca -25.8.
O=C(Cc1cn(Cc2ccccc2)c2ccccc12)Nc1ccc(Oc2cccnc2)cc1 was read as TAAR1 antagonist 3.1 and TAAR1 ag 0.6.
For CCOC(=O)C1CCCN(C(=S)Nc2ccc(S(=O)(=O)N3CCOCC3)cc2)C1 (stereo not given) the results were TAAR1 antagonist 33.5, TAAR1 ag 46.3*, OX1R antag-1 3.0, OX1R antag-2 -8.8 and CHO parental Ca 0.4.
CCCn1c(N)c(N2CCCCC2)c(=O)n(CC(=O)Nc2ccccc2C(F)(F)F)c1=O was read as TAAR1 antagonist -9.6, TAAR1 ag -1.0, OX1R antag-1 3.7, OX1R antag-2 -22.1 and CHO parental Ca -15.1.
Cn1c(N=Nc2ccccc2)nc2ccccc21 was read as TAAR1 antagonist -18.1, TAAR1 ag -1.5, OX1R antag-1 63.6*, OX1R antag-2 -25.6, GPR7 antagonist -2.2 and CHO parental Ca -18.5.
Screening O=C(COC(=O)c1cccc(N2C(=O)c3ccccc3C2=O)c1)Nc1ccccc1 returned TAAR1 antagonist 22.6, TAAR1 ag 3.8, OX1R antag-1 20.6, OX1R antag-2 -13.5, GPR7 antagonist -3.7 and CHO parental Ca -20.8.

Source: PubChem BioAssay (The Scripps Research Institute Molecular Screening Center)
